Activity calls are given as the source filed them. No cut-off for these calls is given here.
How the values were obtained:
Adenosine receptor A2a = Adenosine receptor A2a (Rattus norvegicus, UniProt P30543); assay: Displacement of [3H]MSX-2 from adenosine A2A receptor in rat brain striatal membrane; assay type: cell membranes
Mus musculus [1] = assay: Anticonvulsant activity in F1 albino mouse assessed as protection against subcutaneous pentylenetetrazole-induced seizures at 300 mg/kg, ip after 1 hr; assay type: functional, organism-based; design: dose 300 mg/kg
Procedure, shortened: (§1)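 Male albino F-1 mice (18–25 g), groups of 1–5 (rotorod 2–8). Compound given ip as a suspension in 0.5% methylcellulose at 30, 100 and 300 mg/kg. Seizures by maximal electroshock or subcutaneous pentylenetetrazole; neurotoxicity by rotorod. Read at 0.5 and 4 h, with some at 0.25, 1 and 2 h. Value is the minimum active dose, with protected (or toxic)/tested animals.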

Mus musculus [2] = assay: Anticonvulsant activity in F1 albino mouse assessed as protection against subcutaneous pentylenetetrazole-induced seizures at 300 mg/kg, ip after 4 hrs; assay type: functional, organism-based; design: dose 300 mg/kg; procedure, shortened: as §1
Mus musculus [3] = assay: Neurotoxicity in F1 albino mouse assessed as minimal motor impairment at 100 mg/kg, ip after 1 hr by rotorod test; assay type: toxicity, organism-based; design: dose 100 mg/kg, route intraperitoneal; conditions: in vivo; procedure, shortened: as §1
Mus musculus [4] = assay: Neurotoxicity in F1 albino mouse assessed as minimal motor impairment at 300 mg/kg, ip after 4 hrs by rotorod test; assay type: toxicity, organism-based; design: dose 300 mg/kg, route intraperitoneal; conditions: in vivo; procedure, shortened: as §1
Adenosine receptor A1 = molecular target: T1, Adenosine receptor A1 (Rattus norvegicus, UniProt P25099); assay: Displacement of [3H]CCPA from adenosine A1 receptor in rat brain cortical membrane; assay type: cell membranes
T1 sequence (P25099 whole entry): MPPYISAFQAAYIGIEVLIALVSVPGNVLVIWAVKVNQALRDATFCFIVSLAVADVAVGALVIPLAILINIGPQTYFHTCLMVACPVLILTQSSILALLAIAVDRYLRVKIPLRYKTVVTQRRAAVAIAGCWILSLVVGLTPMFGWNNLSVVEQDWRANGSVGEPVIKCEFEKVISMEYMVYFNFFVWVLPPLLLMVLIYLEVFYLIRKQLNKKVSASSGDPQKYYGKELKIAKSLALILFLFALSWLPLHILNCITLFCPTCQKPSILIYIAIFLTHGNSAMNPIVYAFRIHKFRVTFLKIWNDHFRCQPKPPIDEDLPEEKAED

Mus musculus [5] = assay: Anticonvulsant activity in F1 albino mouse assessed as protection against maximal electroshock-induced seizures at 300 mg/kg, ip after 1 hr; assay type: functional, organism-based; design: dose 300 mg/kg; procedure, shortened: as §1
Mus musculus [6] = assay: Anticonvulsant activity in F1 albino mouse assessed as protection against subcutaneous pentylenetetrazole-induced seizures at 300 mg/kg, ip after 0.5 hrs; assay type: functional, organism-based; design: dose 300 mg/kg; procedure, shortened: as §1
Mus musculus [7] = assay: Anticonvulsant activity in F1 albino mouse assessed as protection against maximal electroshock-induced seizures at 300 mg/kg, ip after 0.25 hrs; assay type: functional, organism-based; design: dose 300 mg/kg; procedure, shortened: as §1
Mus musculus [8] = assay: Anticonvulsant activity in F1 albino mouse assessed as protection against maximal electroshock-induced seizures at 300 mg/kg, ip after 4 hrs; assay type: functional, organism-based; design: dose 300 mg/kg; procedure, shortened: as §1
Mus musculus [9] = assay: Neurotoxicity in F1 albino mouse assessed as minimal motor impairment at 100 mg/kg, ip after 0.5 hrs by rotorod test; assay type: toxicity, organism-based; design: dose 100 mg/kg, route intraperitoneal; conditions: in vivo; procedure, shortened: as §1
Mus musculus [10] = assay: Neurotoxicity in F1 albino mouse assessed as minimal motor impairment at 300 mg/kg, ip after 0.25 hrs by rotorod test; assay type: toxicity, organism-based; design: dose 300 mg/kg, route intraperitoneal; conditions: in vivo; procedure, shortened: as §1
Mus musculus [11] = assay: Anticonvulsant activity in F1 albino mouse assessed as protection against maximal electroshock-induced seizures at 300 mg/kg, ip after 0.5 hrs; assay type: functional, organism-based; design: dose 300 mg/kg; procedure, shortened: as §1
Mus musculus [12] = assay: Anticonvulsant activity in F1 albino mouse assessed as protection against subcutaneous pentylenetetrazole-induced seizures at 300 mg/kg, ip after 0.25 hrs; assay type: functional, organism-based; design: dose 300 mg/kg; procedure, shortened: as §1
Rattus norvegicus = species on record: Rattus norvegicus; assay: Selectivity ratio of Ki for adenosine A1 receptor in rat brain cortical membrane to Ki for adenosine A2A receptor in rat brain striatal membrane; assay type: cell membranes
Procedure, shortened: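 Ki ratios from radioligand competition binding. Rat A1 used brain cortical membranes and rat A2A used brain striatal membranes. Human A1 and A2A used membranes of CHO cells expressing the receptors. A1 radioligand [³H]CCPA; A2A radioligand [³H]MSX-2. Potent compounds were tested at 6–7 concentrations spanning 3 orders of magnitude.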

Sequence of Adenosine receptor A2a (P30543 whole entry): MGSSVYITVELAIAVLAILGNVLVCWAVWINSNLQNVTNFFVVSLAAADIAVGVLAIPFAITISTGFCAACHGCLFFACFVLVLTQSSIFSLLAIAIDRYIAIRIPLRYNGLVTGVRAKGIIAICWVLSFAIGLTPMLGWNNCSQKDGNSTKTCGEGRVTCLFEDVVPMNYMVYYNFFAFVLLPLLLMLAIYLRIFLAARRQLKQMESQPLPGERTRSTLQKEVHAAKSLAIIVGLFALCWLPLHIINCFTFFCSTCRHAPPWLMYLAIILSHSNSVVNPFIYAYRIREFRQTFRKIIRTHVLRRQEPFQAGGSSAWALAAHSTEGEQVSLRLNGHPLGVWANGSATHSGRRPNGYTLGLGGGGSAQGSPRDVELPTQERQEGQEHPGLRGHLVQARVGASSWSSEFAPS

Question: Cn1c(=O)c2c(nc3n2CCCCN3CCC2=CCCCC2)n(C)c1=O was tested. Which Ki (Adenosine receptor A2a) did it give?
Answer: 1.17 µM

Question: And the Activity (Mus musculus [1])?
Answer: inactive

Question: And the Activity (Mus musculus [2])?
Answer: inactive

Question: And the Activity (Mus musculus [3])?
Answer: Non-toxic

Question: What about the Activity (Mus musculus [4]) of the same compound?
Answer: Non-toxic

Question: What about the Ki (Adenosine receptor A1) of the same compound?
Answer: 1.66 µM

Question: What about the Activity (Mus musculus [5]) of the same compound?
Answer: inactive

Question: What about the Activity (Mus musculus [6]) of the same compound?
Answer: inactive

Question: What about the Activity (Mus musculus [7]) of the same compound?
Answer: inactive

Question: And the Activity (Mus musculus [8])?
Answer: inactive

Question: And the Activity (Mus musculus [9])?
Answer: Non-toxic

Question: And the Activity (Mus musculus [10])?
Answer: Non-toxic

Question: What about the Activity (Mus musculus [11]) of the same compound?
Answer: inactive

Question: What about the Activity (Mus musculus [12]) of the same compound?
Answer: inactive

Question: What about the Ratio Ki (Rattus norvegicus) of the same compound?
Answer: 1

From ChEMBL document CHEMBL2150901, “Synthesis and biological activity of tricyclic cycloalkylimidazo-, pyrimido- and diazepinopurinediones” (Eur J Med Chem, 2011)
